Data as given in ChEMBL document CHEMBL1143062, “Identification of natural-product-derived inhibitors of 5-lipoxygenase activity by ligand-based virtual screening” (J Med Chem, 2007).

What was measured:
[1] = biological target: T1, Polyunsaturated fatty acid 5-lipoxygenase (Homo sapiens) (UniProt P09917); test: Inhibition of partially purified human 5-LO expressed in Escherichia coli assessed as remaining 5-LO activity at 10 uM; values are per cent of control
T1 sequence (whole entry): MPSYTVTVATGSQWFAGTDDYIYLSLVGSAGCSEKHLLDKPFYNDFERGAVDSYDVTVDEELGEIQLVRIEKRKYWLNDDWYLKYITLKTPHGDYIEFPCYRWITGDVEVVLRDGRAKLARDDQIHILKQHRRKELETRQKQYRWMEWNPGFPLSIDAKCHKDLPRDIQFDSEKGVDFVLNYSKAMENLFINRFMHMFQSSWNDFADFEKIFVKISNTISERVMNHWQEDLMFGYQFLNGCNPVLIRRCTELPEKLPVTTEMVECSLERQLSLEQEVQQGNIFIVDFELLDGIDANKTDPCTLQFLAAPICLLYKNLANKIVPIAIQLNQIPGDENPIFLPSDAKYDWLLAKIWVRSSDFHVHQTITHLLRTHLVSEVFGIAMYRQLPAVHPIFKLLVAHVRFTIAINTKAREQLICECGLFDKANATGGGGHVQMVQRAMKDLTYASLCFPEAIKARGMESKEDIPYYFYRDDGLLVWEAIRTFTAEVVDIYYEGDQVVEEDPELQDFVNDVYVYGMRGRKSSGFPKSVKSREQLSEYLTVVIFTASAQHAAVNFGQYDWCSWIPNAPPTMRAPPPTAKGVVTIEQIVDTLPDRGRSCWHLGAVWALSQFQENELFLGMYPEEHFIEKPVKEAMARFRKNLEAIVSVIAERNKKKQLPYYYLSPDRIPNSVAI

[2] = biological target: T2, Polyunsaturated fatty acid 5-lipoxygenase (Homo sapiens, UniProt P09917); test: Inhibition of partially purified human 5-LO expressed in Escherichia coli
T2 sequence (P09917 whole entry): T1 sequence (whole entry)
Summary of the method: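 Recombinant 5-LO from E. coli MV1190 (pT3-5LO, expressed at 27 °C), partially purified by ammonium sulfate precipitation and ATP-agarose chromatography of the S100 fraction. 0.5 µg protein in PBS pH 7.4 with 1 mM EDTA and 1 mM ATP, compound 5-10 min at 4 °C. Started with 2 mM CaCl2 and 20 µM arachidonic acid, 10 min at 37 °C, methanol stop. HPLC product analysis as remaining activity; n ≥ 3, mean ± SEM.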

[3] = biological target: T2, Polyunsaturated fatty acid 5-lipoxygenase; test: Inhibition of 5-LO activity in ionophore A23187 and arachidonic-stimulated human intact PMNL; format: functional
Summary of the method: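 Freshly isolated human PMNL from healthy-donor leukocyte concentrates (dextran sedimentation, Nycoprep, hypotonic erythrocyte lysis), 5 × 10^6 cells/mL in PBS pH 7.4 with 1 mg/mL glucose and 1 mM CaCl2. 5-LO products analysed by HPLC; n ≥ 3, mean ± SEM.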

[4] = biological target: T1, Polyunsaturated fatty acid 5-lipoxygenase (Homo sapiens); test: Inhibition of partially purified human 5-LO expressed in Escherichia coli assessed as remaining 5-LO activity at 1 uM; values are per cent of control

SMILES	residual activity [1] [%]	IC50 [2] [µM]	IC50 [3] [µM]	residual activity [4] [%]
Cc1nnsc1C(=O)Nc1nc2c(s1)CC1(C)CCC3C(C)C(=O)OC3C1C2C (stereo unspecified)	88	> 10	10	87
COc1cc(C)c2c(c1C)CC(C(C)C(=O)Nc1ccccn1)CC2 (stereo unspecified)	42	0.8	5	54
COc1cc(C)c2c(c1C)CC(C(C)C(=O)Nc1nccs1)CC2 (stereo unspecified)	56	–	–	73
COc1cc(C(=O)Nc2nc3c(s2)C[C@]2(C)CC[C@@H]4[C@H](OC(=O)[C@H]4C)[C@H]2[C@@H]3C)cc(OC)c1OC	60	> 10	0.9	65
COCCOc1cc(C)c2c(c1C)CC(C(C)C(=O)NC1CCCC1)CC2 (stereo unspecified)	56	> 10	> 10	67
CC1C(=O)OC2C1CCC1(C)Cc3sc(NC(=O)c4ccc5c(c4)OCO5)nc3C(C)C21 (stereo unspecified)	96	> 10	2	67
Cc1cc(OCCN(C)C)c(C)c2c1CCC(C(C)C(=O)Nc1ccccn1)C2 (stereo unspecified)	73	–	–	56
COc1cc(C)c2c(c1C)CC(C(C)C(=O)NCc1cccs1)CC2 (stereo unspecified)	64	> 10	8	64
CCCOc1cc(C)c2c(c1C)CC(C(C)C(=O)NCc1cccs1)CC2 (stereo unspecified)	–	3	8	–
CC1C(=O)OC2C1CCC1(C)Cc3sc(NC(=O)C4CCCC4)nc3C(C)C21 (stereo unspecified)	52	10	8	66
CCCOc1cc(C)c2c(c1C)CC(C(C)C(=O)Nc1ncc(C)s1)CC2 (stereo unspecified)	–	0.8	1	–
COc1cc(C)c2c(c1C)CC(C(C)C(=O)NC(C)(C)C)CC2 (stereo unspecified)	42	4	> 10	55
COc1ccccc1CC(=O)Nc1nc2c(s1)CC1(C)CCC3C(C)C(=O)OC3C1C2C (stereo unspecified)	86	> 10	4	87
Cc1cc(OCCN(C)C)c(C)c2c1CCC(C(C)C(=O)Nc1nccs1)C2 (stereo unspecified)	65	1	> 10	55
CCCOc1cc(C)c2c(c1C)CC(C(C)C(=O)Nc1ccccn1)CC2 (stereo unspecified)	–	6	0.9	–
CC1C(=O)OC2C1CCC1(C)Cc3sc(NC(=O)Nc4ccc(F)cc4F)nc3C(C)C21 (stereo unspecified)	52	0.6	7	46
CSc1cccc(NC(=O)Nc2nc3c(s2)CC2(C)CCC4C(C)C(=O)OC4C2C3C)c1 (stereo unspecified)	67	1	4	55
CCCOc1cc(C)c2c(c1C)CC(C(C)C(=O)Nc1nccs1)CC2 (stereo unspecified)	36	1	0.8	50
Cc1cc(OCCN2CCOCC2)c(C)c2c1CCC(C(C)C(=O)Nc1nccs1)C2 (stereo unspecified)	62	–	–	74
COc1ccc(C(=O)Nc2nc3c(s2)CC2(C)CCC4C(C)C(=O)OC4C2C3C)cc1 (stereo unspecified)	78	> 10	6	57
CC1C(=O)OC2C1CCC1(C)Cc3sc(NC(=O)NCc4ccccc4)nc3C(C)C21 (stereo unspecified)	54	> 10	3	78
COc1cc(C)c2c(c1C)CC(C(C)C(=O)NCc1ccco1)CC2 (stereo unspecified)	41	0.9	> 10	47
